Measured values reported in publication PMC7468319 (Acta Pharmacologica Sinica, 2019).
pIC50: −log10 of the molar value.

How the values were obtained:
[1] = system: BTK; experiment: Western blot, phosphorylation of BTK at Tyr223 in TMD8 cells; format: cell-based, human; conditions: Tyr223, 4 h
[2] = biological target: BTK (Homo sapiens, UniProt Q06187); format: biochemical
[3] = system: panel of 35 kinases; experiment: Kinase selectivity profile, panel of 35 kinases; format: biochemical; conditions: 1000 nM
Procedure, shortened: (§1)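 ELISA-based kinase activity assay using commercially sourced recombinant kinases, with absorbance read at 490 nm. Each test compound was profiled at 1000 nM against a panel of 35 kinases, and percent inhibition was determined for each kinase.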

[4] = biological target: ErbB4 (Homo sapiens, UniProt Q15303); experiment: Kinase selectivity ELISA at 1000 nM, ErbB4; format: biochemical
Procedure, shortened: as §1

[5] = system: Rb, phosphorylated Rb, and cyclin D1; experiment: Western blot of G1 phase related proteins; format: cell-based, human; conditions: TMD8, 48 h
[6] = biological target: T1, EGFR (Homo sapiens, UniProt P00533); experiment: Kinase selectivity ELISA at 1000 nM, EGFR; format: biochemical
Procedure, shortened: as §1

[7] = system: PARP and caspase 3; experiment: Western blot of cleaved PARP and cleaved caspase 3; format: cell-based, human; conditions: TMD8, Western blot
[8] = biological target: T1, EGFR; conditions: read-out: IC50 against EGFR; in vitro enzymatic activity; cited from earlier work
[9] = biological target: T2, ITK (Homo sapiens, UniProt Q08881); experiment: Kinase selectivity ELISA at 1000 nM, ITK; format: biochemical
T2 sequence (Q08881 1-620): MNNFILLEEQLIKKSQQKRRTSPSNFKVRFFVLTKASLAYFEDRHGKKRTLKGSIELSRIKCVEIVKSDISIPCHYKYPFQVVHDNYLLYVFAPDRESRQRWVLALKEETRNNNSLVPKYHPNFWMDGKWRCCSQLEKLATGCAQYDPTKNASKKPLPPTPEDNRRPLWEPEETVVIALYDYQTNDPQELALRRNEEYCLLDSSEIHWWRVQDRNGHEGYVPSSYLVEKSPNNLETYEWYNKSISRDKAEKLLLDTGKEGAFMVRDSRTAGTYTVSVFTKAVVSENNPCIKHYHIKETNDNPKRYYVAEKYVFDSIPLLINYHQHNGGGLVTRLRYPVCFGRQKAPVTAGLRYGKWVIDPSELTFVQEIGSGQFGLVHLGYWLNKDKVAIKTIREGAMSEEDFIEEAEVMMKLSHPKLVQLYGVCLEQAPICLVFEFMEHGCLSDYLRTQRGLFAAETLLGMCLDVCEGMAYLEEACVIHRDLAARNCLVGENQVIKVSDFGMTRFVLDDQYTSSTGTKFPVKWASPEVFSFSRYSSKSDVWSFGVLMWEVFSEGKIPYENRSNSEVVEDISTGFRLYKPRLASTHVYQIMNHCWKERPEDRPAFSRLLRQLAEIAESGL
Procedure, shortened: as §1

[10] = system: TMD8 cells; experiment: Annexin V-FITC apoptosis analysis by flow cytometry; format: cell-based, human; conditions: TMD8, 72 h, untreated control 12.77%
[11] = biological target: ErbB2 (Homo sapiens, UniProt P04626); experiment: Kinase selectivity ELISA at 1000 nM, ErbB2; format: biochemical
Procedure, shortened: as §1

Chain of BTK (Homo sapiens, UniProt Q06187) (Q06187 whole entry): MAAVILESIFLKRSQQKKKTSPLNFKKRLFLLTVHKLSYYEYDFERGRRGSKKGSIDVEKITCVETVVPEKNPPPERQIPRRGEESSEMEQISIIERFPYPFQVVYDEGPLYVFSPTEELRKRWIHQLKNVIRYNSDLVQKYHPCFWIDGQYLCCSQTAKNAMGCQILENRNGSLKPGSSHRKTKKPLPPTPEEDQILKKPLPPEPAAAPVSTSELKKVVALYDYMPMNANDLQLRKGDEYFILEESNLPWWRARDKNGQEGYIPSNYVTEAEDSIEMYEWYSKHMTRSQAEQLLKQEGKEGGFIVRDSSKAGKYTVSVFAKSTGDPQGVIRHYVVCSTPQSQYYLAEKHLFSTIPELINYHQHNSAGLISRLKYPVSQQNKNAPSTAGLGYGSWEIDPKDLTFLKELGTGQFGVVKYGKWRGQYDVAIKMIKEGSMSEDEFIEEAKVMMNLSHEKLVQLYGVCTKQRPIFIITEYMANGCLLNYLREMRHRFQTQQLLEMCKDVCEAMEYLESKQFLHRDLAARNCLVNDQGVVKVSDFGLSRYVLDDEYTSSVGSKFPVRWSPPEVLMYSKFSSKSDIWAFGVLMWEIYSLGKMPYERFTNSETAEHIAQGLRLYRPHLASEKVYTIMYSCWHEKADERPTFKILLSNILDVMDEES
T1 sequence (P00533 25-1210): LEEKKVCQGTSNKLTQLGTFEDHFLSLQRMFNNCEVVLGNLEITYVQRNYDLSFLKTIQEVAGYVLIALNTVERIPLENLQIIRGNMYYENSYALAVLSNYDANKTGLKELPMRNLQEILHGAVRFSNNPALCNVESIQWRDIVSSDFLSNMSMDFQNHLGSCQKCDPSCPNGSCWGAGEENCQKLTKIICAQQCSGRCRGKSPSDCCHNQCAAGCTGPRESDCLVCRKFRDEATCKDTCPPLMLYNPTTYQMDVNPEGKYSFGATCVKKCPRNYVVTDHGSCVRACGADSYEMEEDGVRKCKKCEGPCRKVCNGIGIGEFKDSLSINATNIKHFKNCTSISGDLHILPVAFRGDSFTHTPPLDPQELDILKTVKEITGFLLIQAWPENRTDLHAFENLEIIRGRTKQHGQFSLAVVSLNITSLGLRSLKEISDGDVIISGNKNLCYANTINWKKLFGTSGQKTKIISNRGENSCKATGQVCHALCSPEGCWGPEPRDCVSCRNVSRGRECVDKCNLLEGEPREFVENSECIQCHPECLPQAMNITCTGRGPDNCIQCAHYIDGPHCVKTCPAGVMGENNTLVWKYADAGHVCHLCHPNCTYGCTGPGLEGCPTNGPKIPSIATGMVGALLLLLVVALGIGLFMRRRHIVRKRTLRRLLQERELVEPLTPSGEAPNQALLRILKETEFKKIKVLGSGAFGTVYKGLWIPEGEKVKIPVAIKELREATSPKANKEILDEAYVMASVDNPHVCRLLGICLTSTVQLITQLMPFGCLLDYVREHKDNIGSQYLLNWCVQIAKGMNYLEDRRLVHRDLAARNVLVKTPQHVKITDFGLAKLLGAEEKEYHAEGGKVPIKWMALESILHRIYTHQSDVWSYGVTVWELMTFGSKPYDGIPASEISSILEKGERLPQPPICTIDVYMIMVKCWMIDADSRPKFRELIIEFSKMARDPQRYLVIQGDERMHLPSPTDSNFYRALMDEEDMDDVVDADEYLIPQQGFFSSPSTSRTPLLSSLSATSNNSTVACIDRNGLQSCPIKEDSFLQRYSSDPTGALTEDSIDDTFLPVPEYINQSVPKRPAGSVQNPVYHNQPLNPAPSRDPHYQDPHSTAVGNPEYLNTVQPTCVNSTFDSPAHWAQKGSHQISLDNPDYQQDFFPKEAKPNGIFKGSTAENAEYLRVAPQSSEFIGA
Chain of ErbB2 (P04626 23-1255): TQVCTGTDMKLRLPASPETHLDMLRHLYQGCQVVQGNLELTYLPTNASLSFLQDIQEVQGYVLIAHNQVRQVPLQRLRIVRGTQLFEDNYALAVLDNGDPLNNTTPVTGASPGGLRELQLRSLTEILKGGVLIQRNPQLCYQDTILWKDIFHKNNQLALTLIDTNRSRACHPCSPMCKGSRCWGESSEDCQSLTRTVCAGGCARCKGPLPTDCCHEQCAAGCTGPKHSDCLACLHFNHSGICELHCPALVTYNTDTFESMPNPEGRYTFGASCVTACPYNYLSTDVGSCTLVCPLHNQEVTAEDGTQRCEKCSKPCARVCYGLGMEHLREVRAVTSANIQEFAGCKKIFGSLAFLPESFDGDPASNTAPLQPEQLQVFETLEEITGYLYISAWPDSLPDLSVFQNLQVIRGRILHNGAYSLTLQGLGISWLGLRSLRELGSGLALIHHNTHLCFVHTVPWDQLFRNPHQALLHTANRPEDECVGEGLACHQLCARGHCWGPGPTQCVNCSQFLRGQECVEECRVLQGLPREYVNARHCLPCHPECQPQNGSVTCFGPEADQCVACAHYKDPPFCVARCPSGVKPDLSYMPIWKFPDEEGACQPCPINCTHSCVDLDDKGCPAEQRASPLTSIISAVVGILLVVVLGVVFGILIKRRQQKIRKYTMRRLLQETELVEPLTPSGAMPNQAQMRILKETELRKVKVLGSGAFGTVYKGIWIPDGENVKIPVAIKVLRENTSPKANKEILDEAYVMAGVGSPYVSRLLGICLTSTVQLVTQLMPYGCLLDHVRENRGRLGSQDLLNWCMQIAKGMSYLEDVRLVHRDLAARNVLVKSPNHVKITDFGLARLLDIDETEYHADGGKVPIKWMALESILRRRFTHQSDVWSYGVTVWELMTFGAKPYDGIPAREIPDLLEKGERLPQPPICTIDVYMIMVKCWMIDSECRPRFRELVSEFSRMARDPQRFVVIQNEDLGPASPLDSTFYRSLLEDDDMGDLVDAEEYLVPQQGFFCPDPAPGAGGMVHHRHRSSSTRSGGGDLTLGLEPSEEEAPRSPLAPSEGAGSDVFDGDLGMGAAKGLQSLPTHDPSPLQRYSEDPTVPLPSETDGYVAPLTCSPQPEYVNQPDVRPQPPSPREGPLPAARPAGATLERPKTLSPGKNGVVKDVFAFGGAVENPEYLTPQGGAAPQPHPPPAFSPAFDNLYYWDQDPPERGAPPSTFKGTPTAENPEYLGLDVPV

| selectivity for BTK than for EGFR ([2]; IC50 EGFR vs IC50 BTK) | pIC50 ([2]; read-out: IC50 against BTK, ELISA-based kinase assay) | inhibition of the other kinases tested [3] | number of kinases with greater than 50% inhibition [3] | inhibition of ErbB4 [4] | inhibition of EGFR [6] | inhibition of ITK [9] | inhibition of ErbB2 [11] | Compound | phosphorylation of BTK in TMD8 cells [1] | levels of Rb, phosphorylated Rb, and cyclin D1 proteins [5] | cleavage of PARP and caspase 3 proteins [7] | pIC50 [8] | apoptosis rate ([10]; 10 nM) | apoptosis rate ([10]; 100 nM) | apoptosis rate ([10]; 1000 nM) |
| --- | --- | --- | --- | --- | --- | --- | --- | --- | --- | --- | --- | --- | --- | --- | --- |
|  |  |  |  |  |  |  |  | CC#CC(=O)N1CCC[C@H]1c1nc(-c2ccc(C(=O)Nc3ccccn3)cc2)c2c(N)nccn12 [ACP-196, acalabrutinib] | effectively suppressed |  |  |  |  |  |  |
| greater than 6 fold | 8.15 | did not appreciably inhibit | seven | greater than 50% | greater than 50% | greater than 50% | greater than 50% | C=CC(=O)Nc1cccc(N2C(=O)OC(C)c3cnc(Nc4ccc(N5CCN(C)CC5)cc4OC)nc32)c1 (centres unmarked) [Compound 2, N-(3-(7-((2-methoxy-4-(4-methylpiperazin-1-yl)phenyl)amino)-4-methyl-2-oxo-2H-pyrimido[4,5-d][1,3]oxazin-1(4H)-yl)phenyl)acrylamide] | effectively suppressed | reduction | increased in a dose-dependent manner | 7.32 | 44.46% | 57.95% | 69.46% |
|  |  |  |  |  |  |  |  | C=CC(=O)N1CCC[C@@H](n2nc(-c3ccc(Oc4ccccc4)cc3)c3c(N)ncnc32)C1 [ibrutinib] | effectively suppressed |  |  |  |  |  |  |
